pIC50: −log10 of the molar value. In brackets after ≈: the same amount, converted by molar mass. Activity calls are given as the source filed them. No cut-off for these calls is given here.
Experiments:
[1] = system: Mycobacterium tuberculosis; experiment: Antimycobacterial activity against Mycobacterium tuberculosis H37Rv infected in human A-THP1 macrophages assessed as viability of infected macrophages incubated for 96 hrs by fluorescence microplate assay; assay type: functional, organism-based
Method in brief: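 THP-1 cells differentiated with 50 ng/mL PMA for 72 h, infected with log-phase H37Rv (MOI 10, 2 h), and extracellular bacteria killed with 50 µg/mL amikacin for 1 h. Cells detached and seeded at 5×10⁵/mL in RPMI-10% FBS with PMA onto pre-dispensed compound, 96 h at 37°C, 5% CO₂. Macrophage viability by 0.05% resazurin fluorescence.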

[2] = system: Mycobacterium tuberculosis; experiment: Bactericidal activity against Non-replicating Mycobacterium tuberculosis ss18b-lux assessed as decrease in colony forming unit measured at 1 uM after 1 weeks; assay type: functional
Method in brief: (§1)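 Streptomycin-dependent 18b-lux starved of streptomycin for 14 days (OD600 reset to 0.2 on days 7 and 13) to become non-replicating. Diluted to OD600 0.15 on dispensed compound and held at 37°C. On day 7, active wells plated on 7H11-OADC with 50 µg/mL streptomycin and incubated up to 8 weeks for cfu.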

[3] = system: Mycobacterium tuberculosis; experiment: Bactericidal activity against Non-replicating Mycobacterium tuberculosis ss18b-lux model assessed as decrease in luminescence at 10 to 10000 nM; assay type: functional, organism-based; settings: dose 10-10000 nM, TDE = time-dependent effect
Method in brief: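 Non-replicating streptomycin-starved 18b-lux (14-day starvation) diluted to OD600 0.15 in white 96-well plates with compound and incubated at 37°C. Luminescence read on days 1, 2, 5 and 7 and expressed relative to no-antibiotic controls (n ≥ 3).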

[4] = system: Mycobacterium tuberculosis; experiment: Antimycobacterial activity against Mycobacterium tuberculosis H37Rv assessed as reduction in bacterial cell growth by measuring resazurin reduction incubated for 6 days by fluorescence microplate based assay; assay type: functional; settings: time 6 day
Mycobacterium marinum [5] = experiment: In vivo antimycobacterial efficacy in Mycobacterium marinum expressing Wasabi infected zebrafish larvae assessed as prevention of bacterial load using fluorescence pixel count determination at 0.5 ug/ml treated for 2 to 4 days after 1 day post infection; assay type: functional, organism-based; settings: dose 0.5 µg/ml, time 2-4 day
Method in brief: (§2)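 Golden mutant or Tg(mpeg1:mCherry) zebrafish embryos were dechorionated and anaesthetised in 0.016% tricaine. At 30 hpf, 2–3 nL containing about 200–250 cfu of Wasabi-expressing M. marinum M (pTEC15) was injected into the caudal vein. The inoculum was confirmed by plating on 7H10. Embryos were kept in E3 at 28.5 °C, 12 per well, to follow infection and survival.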

[6] = system: Mycobacterium tuberculosis; experiment: Bactericidal activity against Non-replicating Mycobacterium tuberculosis ss18b-lux assessed as bacterial killing by measuring CFU after 1 week; assay type: functional, organism-based; settings: time 1.0 weeks, DDE = dose-dependent effect; method in brief: as §1
Pseudomonas aeruginosa = experiment: Antibiotic activity against Pseudomonas aeruginosa POA1 assessed as reduction in bacterial cell growth by measuring resazurin reduction incubated for 6 days by fluorescence microplate based assay; assay type: functional; settings: POA1, 144 h, time 6 day
Staphylococcus aureus = experiment: Antibiotic activity against Staphylococcus aureus SH1000 assessed as reduction in bacterial cell growth by measuring resazurin reduction incubated for 6 days by fluorescence microplate based assay; assay type: functional; settings: SH1000, 144 h, time 6 day
Method in brief: (§3)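 E. coli BW25113, E. coli ΔtolC and S. aureus SH1000 were cultured and tested in cation-adjusted Mueller Hinton II broth. Viability was read by adding resazurin and measuring resorufin fluorescence at Ex 530 nm / Em 590 nm.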

Mycobacterium marinum [7] = experiment: In vivo antimycobacterial efficacy in Mycobacterium marinum expressing Wasabi infected zebrafish larvae assessed as prolongation of survival treated for 4 days after 1 day post infection; assay type: functional, organism-based; settings: dose 0.3-1.2 µM, time 4.0 day, DDE = dose-dependent effect; method in brief: as §2
Mycobacterium marinum [8] = experiment: Antibiotic activity against Mycobacterium marinum M strain assessed as reduction in bacterial cell growth by measuring resazurin reduction incubated for 6 days by fluorescence microplate based assay; assay type: functional; settings: 144 h, time 6 day
[9] = system: Mycobacterium tuberculosis; experiment: Inhibition of Ndh2 in Mycobacterium tuberculosis assessed as increase in NADH/NAD+ ratio at 600 nM measured after 24 hrs
Method in brief: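 Mid-log H37Rv diluted to OD600 0.3 and exposed to compound at 37°C for 2 and 24 h. Pellets extracted in 0.2 M HCl (NAD⁺) or 0.2 M NaOH (NADH), bead-milled, heated 55°C 10 min, neutralised. NAD/NADH-Glo luminescence read against an NADH standard curve, corrected for OD600. Three independent experiments, duplicate technical replicates.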

Escherichia coli [10] = experiment: Antibiotic activity against Escherichia coli deltatolC BW25113 deltatolC assessed as reduction in bacterial cell growth by measuring resazurin reduction incubated for 6 days by fluorescence microplate based assay; assay type: functional; settings: 144 h, time 6 day; method in brief: as §3
[11] = Octanol/PBS partition coefficient, logD of compound at pH 7.4 measured after 2 hrs by shake flask method; assay type: physicochemical; settings: octanol/water, pH 7.4, 2 h
Method in brief: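 A 10 mM DMSO stock was diluted 50-fold into 1:1 octanol:PBS pH 7.4 and shaken gently for 2 h at room temperature. Each phase was diluted 50-fold in MeOH and quantified by LC-MS/MS. LogD = log of the octanol/PBS concentration ratio from mass signals. Run in triplicate.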

[12] = system: Mycobacterium tuberculosis; experiment: Bactericidal activity against Non-replicating Mycobacterium tuberculosis ss18b-lux assessed as decrease in colony forming unit measured at 4.8 uM after 1 weeks; assay type: functional; method in brief: as §1
[13] = system: Mycobacterium tuberculosis; experiment: Inhibition of Ndh2 in Mycobacterium tuberculosis assessed as decrease in ATP concentration measured after 24 hrs; settings: DDE = dose-dependent effect
Method in brief: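 Log-phase H37Rv diluted to OD600 0.01 in complete 7H9 and exposed in 96-well plates to compound added from a 100× DMSO stock, at 37°C. ATP measured with BacTiter-Glo luminescence after 4 and 24 h; three independent experiments.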

[14] = system: Mycobacterium tuberculosis; experiment: Bactericidal activity against replicating Mycobacterium tuberculosis H37Rv assessed as reduction in colony forming unit measured at 2 to 4 times of MIC after 1 to 2 weeks; assay type: functional; settings: time 1-2 weeks
Method in brief: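 Mid-log H37Rv in 7H9-GTy-OADC diluted to OD600 0.02 (~1×10⁶ cfu/mL) and exposed to compound in 96-well replica plates for 1 or 2 weeks. For the 3 lowest concentrations without visible growth, serial 10-fold dilutions plated on 7H11-OADC and cfu counted over 6 weeks at 37°C. Four independent experiments; log10 cfu/mL ± SD.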

Mycobacterium marinum [15] = experiment: In vivo antimycobacterial efficacy in Mycobacterium marinum expressing Wasabi infected zebrafish larvae assessed as prevention of bacterial infection foci at 0.25 to 2 ug/ml treated for 2 to 4 days after 1 day post infection; assay type: functional, organism-based; settings: dose 0.25-2 µg/ml, time 2-4 day; method in brief: as §2
Escherichia coli [16] = experiment: Antibiotic activity against Escherichia coli BW25113 assessed as reduction in bacterial cell growth by measuring resazurin reduction incubated for 6 days by fluorescence microplate based assay; assay type: functional; settings: BW25113, 144 h, time 6 day; method in brief: as §3
[17] = system: Mycobacteroides abscessus; experiment: Antibiotic activity against Mycobacterium abscessus CIP104536, Smooth variant assessed as reduction in bacterial cell growth by measuring resazurin reduction incubated for 6 days by fluorescence microplate based assay; assay type: functional; settings: 144 h, time 6 day
Mycobacterium marinum [18] = experiment: In vivo antimycobacterial efficacy in Mycobacterium marinum expressing Wasabi infected zebrafish larvae assessed as prolongation of survival time at 4.8 uM treated for 4 days after 1 day post infection; assay type: functional; settings: time 4 day
[19] = Metabolic stability in mouse liver microsomes; assay type: ADME, Microsome
Mycobacterium marinum [20] = experiment: In vivo antimycobacterial efficacy in Mycobacterium marinum expressing Wasabi infected zebrafish larvae assessed as prolongation of survival at 9.6 uM treated for 4 days after 1 day post infection; assay type: functional, organism-based; settings: time 4.0 day; method in brief: as §2
[21] = system: Mycobacterium tuberculosis; experiment: Antibiotic activity against Mycobacterium tuberculosis H37Rv assessed as reduction in bacterial cell growth by measuring resazurin reduction incubated for 6 days by fluorescence microplate based assay; assay type: functional; settings: 144 h, time 6 day
Klebsiella pneumoniae = experiment: Antibiotic activity against Klebsiella pneumoniae LMG 2095 assessed as reduction in bacterial cell growth by measuring resazurin reduction incubated for 6 days by fluorescence microplate based assay; assay type: functional; settings: LMG 2095, 144 h, time 6 day
Bacillus subtilis = experiment: Antibiotic activity against Bacillus subtilis ATCC6633 assessed as reduction in bacterial cell growth by measuring resazurin reduction incubated for 6 days by fluorescence microplate based assay; assay type: functional; settings: ATCC6633, 144 h, time 6 day
Mycobacterium avium = experiment: Antibiotic activity against Mycobacterium avium TMC 724, ATCC-25291 assessed as reduction in bacterial cell growth by measuring resazurin reduction incubated for 6 days by fluorescence microplate based assay; assay type: functional; settings: TMC 724, ATCC-25291, 144 h, time 6 day
Acinetobacter baumannii = experiment: Antibiotic activity against Acinetobacter baumannii LMG-17978 assessed as reduction in bacterial cell growth by measuring resazurin reduction incubated for 6 days by fluorescence microplate based assay; assay type: functional; settings: LMG-17978, 144 h, time 6 day
Mycobacterium marinum [22] = experiment: in vivo antimycobacterial efficacy in Mycobacterium marinum infected zebrafish larvae assessed as reduction in bacterial burden at 0.25 to 2 micog/ml measured after 2 to 4 days off post infection; assay type: functional, organism-based; settings: time 2-4 day
[23] = system: Mycobacteroides abscessus; experiment: Antibiotic activity against Mycobacterium abscessus CIP104536, Rough variant assessed as reduction in bacterial cell growth by measuring resazurin reduction incubated for 6 days by fluorescence microplate based assay; assay type: functional; settings: 144 h, time 6 day
[24] = system: Mycolicibacterium smegmatis; experiment: Antibiotic activity against Mycobacterium smegmatis mc2155 assessed as reduction in bacterial cell growth by measuring resazurin reduction incubated for 6 days by fluorescence microplate based assay; assay type: functional; settings: mc2155, 144 h, time 6 day
[25] = Toxicity in noninfected zebrafish larvae assessed as larval development; set-up: species or system Danio rerio; settings: in vivo
[26] = Toxicity in noninfected zebrafish larvae assessed as toxic effect; set-up: species or system Danio rerio; settings: in vivo

COc1nc2ccc(Br)cc2cc1[C@@H](c1ccccc1)[C@@](O)(CCN(C)C)c1cccc2ccccc12 [BEDAQUILINE]
pIC50 [1]: 7.47 | Activity [2]: 1 log10CFU | Activity [3]: Tde

CC[C@H](C)[C@H]1CO[C@]23CCN(Cc4ccccc4)C[C@H]2CCC(=O)N13
MIC98 [4]: 9.5 µM (≈ 3.25 µg/mL)

NNC(=O)c1ccncc1 [ISONIAZID]
pIC50 [1]: 6.69

C[C@H]1CO[C@]23CCN(Cc4ccccc4)C[C@H]2CCC(=O)N13
MIC98 [4]: >100 µM

CC[C@H]1CO[C@]23CCN(Cc4ccccc4)C[C@H]2CCC(=O)N13
MIC98 [4]: 18.8 µM (≈ 5.91 µg/mL)

CC(C)(C)[C@H]1CO[C@]23CCN(Cc4ccccc4)C[C@H]2CCC(=O)N13
MIC98 [4]: 25 µM (≈ 8.56 µg/mL)

CC(C)[C@H]1CO[C@]23CCN(Cc4ccc(OC(F)(F)F)cc4)C[C@H]2CCC(=O)N13
Activity (Mycobacterium marinum [5]): Active | Activity [6]: Dde | MIC (Pseudomonas aeruginosa): > 100 µM | MIC (Staphylococcus aureus): > 100 µM | Activity (Mycobacterium marinum [7]): Dde | MIC (Mycobacterium marinum [8]): 0.16 µM (≈ 0.066 µg/mL) | inhibition [9]: Active | MIC (Escherichia coli [10]): 100 µM (≈ 41.2 µg/mL) | logD [11]: 3.9 | Activity [12]: 1 log10CFU | inhibition [13]: Dde | Activity [14]: 0.8 log10CFU | Activity (Mycobacterium marinum [15]): Active | MIC (Escherichia coli [16]): > 100 µM | MIC [17]: 8.1 µM (≈ 3.34 µg/mL) | Time (Mycobacterium marinum [18]): 3 days | Drug metabolism [19]: Metabolite_Detected | Activity (Mycobacterium marinum [20]): Active | MIC [21]: 0.13 µM (≈ 0.0536 µg/mL) | MIC (Klebsiella pneumoniae): > 100 µM | MIC98 [4]: 0.13 µM (≈ 0.0536 µg/mL) | MIC (Bacillus subtilis): > 100 µM | MIC (Mycobacterium avium): 0.38 µM (≈ 0.157 µg/mL) | MIC (Acinetobacter baumannii): > 100 µM | Activity (Mycobacterium marinum [22]): Active | MIC [23]: 8.1 µM (≈ 3.34 µg/mL) | MIC [24]: 1.3 µM (≈ 0.536 µg/mL) | pIC50 [1]: 6.44 | Activity [25]: Non-Toxic | Activity [3]: Tde | Activity [26]: Non-Toxic

Reference: ChEMBL document CHEMBL5150070, “Tricyclic SpiroLactams Kill Mycobacteria In Vitro and In Vivo by Inhibiting Type II NADH Dehydrogenases” (J Med Chem, 2022)
